Active and inactive are the calls of the source.
How the values were obtained:
[1] = test system: Rattus norvegicus; assay: Anticonvulsant activity in Sprague-Dawley rat assessed as protection against maximal electroshock-induced seizures at 30 mg/kg, po after 2 hrs; assay type: functional, organism-based; set-up: dose 30 mg/kg
Outline: (§1)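 Male Sprague-Dawley rats (100–150 g), compound given orally at 30 mg/kg, dissolved in saline or suspended in 0.5% methylcellulose. Maximal electroshock seizures elicited with 60-cycle alternating current. Result recorded as number protected/number tested at each time point.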

[2] = test system: Mus musculus; assay: Anticonvulsant activity in albino CF1 mouse assessed as protection against maximal electroshock-induced seizures at 100 mg/kg, ip after 0.5 hr; assay type: functional, organism-based; set-up: dose 100 mg/kg
Outline: (§2)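 Male albino CF No. 1 mice (18–25 g) dosed ip at 30, 100 and 300 mg/kg in saline or 0.5% methylcellulose, tested 15, 30, 60 and 240 min after dosing. Maximal electroshock seizures elicited with 60-cycle alternating current. Scored as animals protected/animals tested, small qualitative groups.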

[3] = test system: Rattus norvegicus; assay: Neurotoxicity in Sprague-Dawley rat assessed as […] at 30 mg/kg, po after 1 hr […]; assay type: toxicity, organism-based; set-up: dose 30 mg/kg, route oral; conditions: in vivo
[4] = test system: Mus musculus; assay: Anticonvulsant activity in albino CF1 mouse assessed as protection against maximal electroshock-induced seizures at 100 mg/kg, ip after 4 hrs; assay type: functional, organism-based; set-up: dose 100 mg/kg; outline: as §2
[5] = test system: Mus musculus; assay: Anesthetic activity in albino CF1 mouse assessed as latency in response to thermal stimuli administered as 1% solution, sc measured after 15 mins by modified tail immersion test; assay type: functional
Outline: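 Male Albino Swiss (CD-1) mice, 6-8 per group, tested at 1% and 2% compound concentration. Tail distal 3 cm immersed in water at 50 ± 0.5 °C 15 min after treatment. Tail-withdrawal latency recorded with a 20 s cutoff. Value is % difference in latency vs vehicle-treated mice. Mean ± SEM, Student's t-test.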

[6] = test system: Rattus norvegicus; assay: Neurotoxicity in Sprague-Dawley rat assessed as minimal motor impairment at 30 mg/kg, po after 4 hrs by rotorod test; assay type: toxicity, organism-based; set-up: dose 30 mg/kg, route oral; conditions: in vivo
[7] = test system: Mus musculus; assay: Anticonvulsant activity in albino CF1 mouse assessed as protection against maximal electroshock-induced seizures at 300 mg/kg, ip after 0.5 hr; assay type: functional, organism-based; set-up: dose 300 mg/kg; outline: as §2
[8] = test system: Mus musculus; assay: Neurotoxicity in albino CF1 mouse assessed as minimal motor impairment at 300 mg/kg, ip after 4 hrs by rotorod test; assay type: toxicity, organism-based; set-up: dose 300 mg/kg, route intraperitoneal; conditions: in vivo
Outline: (§3)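 Rotarod in male CF No. 1 mice after ip dosing (30, 100, 300 mg/kg; saline or 0.5% methylcellulose) at 15–240 min. Knurled plastic rod, 1-inch diameter, 6 rpm. Toxicity means failing to stay on for 1 min on three successive attempts. Recorded as toxic/tested.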

[9] = test system: Mus musculus; assay: Neurotoxicity in albino CF1 mouse assessed as minimal motor impairment at 100 mg/kg, ip after 0.5 hr by rotorod test; assay type: toxicity, organism-based; set-up: dose 100 mg/kg, route intraperitoneal; conditions: in vivo; outline: as §3
[10] = test system: Rattus norvegicus; assay: Anticonvulsant activity in Sprague-Dawley rat assessed as protection against maximal electroshock-induced seizures at 30 mg/kg, po after 0.25 hr; assay type: functional, organism-based; set-up: dose 30 mg/kg; outline: as §1
[11] = test system: Rattus norvegicus; assay: Anticonvulsant activity in Sprague-Dawley rat assessed as protection against maximal electroshock-induced seizures at 30 mg/kg, po after 4 hrs; assay type: functional, organism-based; set-up: dose 30 mg/kg; outline: as §1
[12] = test system: Mus musculus; assay: […] activity in ip dosed albino CF1 mouse assessed as inhibition of phenylbenzoquinone-induced writhing administered after 30 mins prior challenge; assay type: functional
Outline: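 Male Albino Swiss (CD-1) mice, 6-8 per dose. Compound given ip in 0.5% methylcellulose. 30 min later, 0.25 ml of 0.02% phenylbenzoquinone injected. After 5 min, writhes counted over 10 min. % effect = (vehicle mean − drug mean)/vehicle mean × 100. ED50 derived; Student's t-test.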

[13] = test system: Rattus norvegicus; assay: Anticonvulsant activity in po dosed Sprague-Dawley rat assessed as protection against maximal electroshock-induced seizures measured after 0.25 to 4 hrs; assay type: functional
Outline: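 Male Sprague-Dawley rats, 100–150 g, dosed orally at 30 mg/kg. Maximal electroshock (60-cycle alternating current) applied at time points after dosing. Scored as animals protected/animals tested.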

[14] = test system: Mus musculus; assay: Anticonvulsant activity in albino CF1 mouse assessed as protection against maximal electroshock-induced seizures at 300 mg/kg, ip after 4 hrs; assay type: functional, organism-based; set-up: dose 300 mg/kg; outline: as §2
[15] = test system: Rattus norvegicus; assay: Neurotoxicity in Sprague-Dawley rat assessed as minimal motor impairment at 30 mg/kg, po after 0.5 hr by rotorod test; assay type: toxicity, organism-based; set-up: dose 30 mg/kg, route oral; conditions: in vivo
[16] = test system: Mus musculus; assay: Neurotoxicity in albino CF1 mouse assessed as minimal motor impairment at 100 mg/kg, ip after 4 hrs by rotorod test; assay type: toxicity, organism-based; set-up: dose 100 mg/kg, route intraperitoneal; conditions: in vivo; outline: as §3
[17] = test system: Mus musculus; assay: Anesthetic activity in […] assessed as latency in response to thermal stimuli administered as 2% solution, sc measured after 15 mins by modified tail immersion test; assay type: functional, albino CF1
[18] = test system: Rattus norvegicus; assay: Anticonvulsant activity in Sprague-Dawley rat assessed as protection against maximal electroshock-induced seizures at 30 mg/kg, po after 0.5 hr; assay type: functional, organism-based; set-up: dose 30 mg/kg; outline: as §1
[19] = test system: Mus musculus; assay: Neurotoxicity in albino CF1 mouse assessed as minimal motor impairment at 300 mg/kg, ip after 0.5 hr by rotorod test; assay type: toxicity, organism-based; set-up: dose 300 mg/kg, route intraperitoneal; conditions: in vivo; outline: as §3
[20] = test system: Rattus norvegicus; assay: Anticonvulsant activity in Sprague-Dawley rat assessed as protection against maximal electroshock-induced seizures at 30 mg/kg, po after 1 hr; assay type: functional, organism-based; set-up: dose 30 mg/kg; outline: as §1
[21] = test system: Mus musculus; assay: Analgesic activity in albino CF1 mouse assessed as inhibition of heat-induced paw licking or jumping behaviour administered after 30 mins prior heat challenge by hot plate method; assay type: functional
[22] = test system: Mus musculus; assay: Anticonvulsant activity in albino CF1 mouse assessed as protection against subcutaneous metrazol-induced seizures at 30 to 300 mg/kg, ip after 0.5 to 4 hrs; assay type: functional, organism-based
Outline: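 CF No. 1 male mice dosed ip at 30, 100 or 300 mg/kg (saline or 0.5% methylcellulose), then given pentetrazole 85 mg/kg sc as 0.5% solution in posterior midline. Watched 30 min. Protection means no threshold seizure (single clonic spasm episode of at least 5 s). Expressed as protected/tested.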

[23] = test system: Rattus norvegicus; assay: Neurotoxicity in Sprague-Dawley rat assessed as […] at 30 mg/kg, po after 0.25 hr […]; assay type: toxicity, organism-based; set-up: dose 30 mg/kg, route oral; conditions: in vivo
[24] = test system: Rattus norvegicus; assay: Neurotoxicity in Sprague-Dawley rat assessed as […] at 30 mg/kg, po after 2 hrs […]; assay type: toxicity, organism-based; set-up: dose 30 mg/kg, route oral; conditions: in vivo
[25] = test system: Mus musculus; assay: Neurotoxicity in albino CF1 mouse assessed as minimal motor impairment at 30 mg/kg, ip after 0.5 hr by rotorod test; assay type: toxicity, organism-based; set-up: dose 30 mg/kg, route intraperitoneal; conditions: in vivo
Outline: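 Male albino CF No. 1 mice, compound ip in saline or 0.5% methylcellulose. Rotarod: 1-inch knurled rod at 6 rpm. Toxicity is failure to stay on the rod for 1 min on three successive attempts. Expressed as toxic/tested.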

[26] = test system: Mus musculus; assay: Anticonvulsant activity in albino CF1 mouse assessed as protection against maximal electroshock-induced seizures at 100 mg/kg, ip after 1 hr; assay type: functional, organism-based; set-up: dose 100 mg/kg; outline: as §2
[27] = test system: Mus musculus; assay: Anticonvulsant activity in albino CF1 mouse assessed as protection against maximal electroshock-induced seizures at 30 mg/kg, ip after 0.5 hr; assay type: functional, organism-based; set-up: dose 30 mg/kg
Outline: (§4)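 Male albino CF No. 1 mice, 18–25 g. Compound in saline or 0.5% methylcellulose, ip. Seizures elicited by 60-cycle alternating current maximal electroshock. Result expressed as animals protected/animals tested.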

[28] = test system: Mus musculus; assay: Neurotoxicity in albino CF1 mouse assessed as minimal motor impairment at 100 mg/kg, ip after 0.25 hr by rotorod test; assay type: toxicity, organism-based; set-up: dose 100 mg/kg, route intraperitoneal; conditions: in vivo; outline: as §3
[29] = test system: Mus musculus; assay: Neurotoxicity in albino CF1 mouse assessed as minimal motor impairment at 100 mg/kg, ip after 1 hr by rotorod test; assay type: toxicity, organism-based; set-up: dose 100 mg/kg, route intraperitoneal; conditions: in vivo; outline: as §3
[30] = test system: Mus musculus; assay: Neurotoxicity in albino CF1 mouse assessed as minimal motor impairment at 30 mg/kg, ip after 4 hrs by rotorod test; assay type: toxicity, organism-based; set-up: dose 30 mg/kg, route intraperitoneal; conditions: in vivo; outline: as §3
[31] = test system: Mus musculus; assay: Anticonvulsant activity in albino CF1 mouse assessed as protection against maximal electroshock-induced seizures at 30 mg/kg, ip after 4 hrs; assay type: functional, organism-based; set-up: dose 30 mg/kg; outline: as §4
[32] = test system: Mus musculus; assay: Anticonvulsant activity in albino CF1 mouse assessed as protection against maximal electroshock-induced seizures at 100 mg/kg, ip after 0.25 hr; assay type: functional, organism-based; set-up: dose 100 mg/kg; outline: as §2

Row | Compound | Activity [2] | Activity [4] | Activity [5] | Activity [7] | Activity [8] | Activity [9] | ED50 [12] | Activity [14] | Activity [16] | Activity [17] | Activity [19] | ED50 [21] | Activity [22] | Activity [26] | Activity [28] | Activity [29] | Activity [32] | also measured
1 | O=C1OCCC1N1CCN(c2cccc(C(F)(F)F)c2)CC1 (racemic) | inactive | Active | 81% | Active | Non-toxic | Non-toxic | 0.8 mg/kg | inactive | Non-toxic | 149% | Toxic | 1.3 mg/kg | inactive |  |  |  |  | Activity [1]: Active; Activity [3]: Non-toxic; Activity [6]: Non-toxic; Activity [10]: inactive; Activity [11]: Active; ED50 [13]: 112 mg/kg; Activity [15]: Toxic; Activity [18]: inactive; Activity [20]: inactive; Activity [23]: Non-toxic; Activity [24]: Non-toxic
2 | COc1ccc(Cl)cc1N1CCN(C2CCOC2=O)CC1 (racemic) | inactive | inactive | 12% | Active | Toxic | Toxic | 19 mg/kg | inactive | Toxic | 29% | Toxic | 28.1 mg/kg | inactive | inactive | Non-toxic | Toxic | inactive | Activity [25]: Toxic; Activity [27]: inactive; Activity [30]: Non-toxic; Activity [31]: inactive
3 | COc1ccccc1N1CCN(C2CCOC2=O)CC1 (racemic) | inactive | inactive | 97% | Active | Non-toxic | Non-toxic | 0.3 mg/kg | inactive | Non-toxic | 152% | Toxic | 0.7 mg/kg | inactive | inactive | Non-toxic | Non-toxic | inactive | 
